Results taken from ChEMBL document CHEMBL1124335, “5-Isoquinolinesulfonamide derivatives. 1. Synthesis and vasodilatory activity of N-(2-guanidinoethyl)-5-isoquinolinesulfonamide derivatives” (1989).

Key:
[1] = tested on: Canis familiaris; experiment: Increasing effect on femoral blood flow (FBF) in femoral artery of anesthetized dogs.; assay type: functional, Canis lupus familiaris
How it was run: (§1)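 Anesthetized dogs, trachea intubated and ventilated at 12-16 cycles/min, with tidal volume set to hold arterial pH, pCO2 and pO2 within physiological limits. Body temperature kept at 37-38 °C. Drug given locally intra-arterially into the femoral artery, at least three doses per compound. Trapidil 100 μg was given before and after as reference. Femoral blood flow increase read from at least three dose-response curves. Expressed as equieffective dose ratio versus trapidil (mg/mg).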

[2] = tested on: Canis familiaris; experiment: Compound was evaluated for increasing effect on femoral blood flow (FBF) in femoral artery of anesthetized dogs, compared to Trapidil; ND is no detectable vasodilation.; assay type: functional, organism-based; conditions: Canis lupus familiaris; how it was run: as §1
[3] = tested on: Canis familiaris; experiment: Compound was evaluated for increasing effect on femoral blood flow (FBF) in femoral artery of anesthetized dogs, compared to Trapidil; No detectable vasodilation; assay type: functional, organism-based; conditions: Canis lupus familiaris; how it was run: as §1

Row | Compound | Equieffective dose ratio vs trapidil for femoral blood flow increase [1] | also measured
1 | Cl.N=C(N)NCCNS(=O)(=O)c1cccc2cnccc12 | 1.7 | 
2 | CN(CCN=C(N)N)S(=O)(=O)c1cccc2cnccc12.Cl | 1.8 | 
3 | Cl.N=C(N)NCCCNS(=O)(=O)c1cccc2cnccc12 | 4.3 | 
4 | Cl.N=C(N)N1CCN(S(=O)(=O)c2cccc3cnccc23)CC1 | 0.62 | 
5 | Cl.N/C(=N\CCNS(=O)(=O)c1cccc2cnccc12)N[N+](=O)[O-] | >10 | 
6 | Cl.O=S(=O)(NCCN=C(Nc1ccccc1)Nc1ccccc1)c1cccc2cnccc12 | >50 | 
7 | C/N=C(\NC)NCCNS(=O)(=O)c1cccc2cnccc12.Cl | >50 | 
8 | Cl.N=C(N)NCCCCCCNS(=O)(=O)c1cccc2cnccc12 | 3.8 | 
9 | Cl.O=S(=O)(NCCNC1=NCCN1)c1cccc2cnccc12 | 24 | 
10 | CN(CCNS(=O)(=O)c1cccc2cnccc12)C(=N)N.Cl | 1.1 | 
11 | CC1CN(S(=O)(=O)c2cccc3cnccc23)C(C)CN1C(=N)N.Cl (stereo not drawn) | 1.6 | 
12 | Cl.N#CNC(=N)NCCNS(=O)(=O)c1cccc2cnccc12 | >50 | 
13 | COc1ccc([C@@H]2Sc3ccccc3N(CCN(C)C)C(=O)[C@@H]2OC(C)=O)cc1.Cl [DILTIAZEM HYDROCHLORIDE] | 0.21 | 
14 | Cl.N=C(N)N1CCCN(S(=O)(=O)c2cccc3cnccc23)CC1 | 0.19 | 
15 | CNC(=N)NCCNS(=O)(=O)c1cccc2cnccc12 |  | FBF [2]: No detectable vasodilation
16 | N=C(N)NNS(=O)(=O)c1cccc2cnccc12 |  | FBF [3]: No detectable vasodilation
17 | Cl.O=S(=O)(NCCNc1ncccn1)c1cccc2cnccc12 | >30 | 
18 | Cl.N=C(N)NCCCCNS(=O)(=O)c1cccc2cnccc12 | 16 | 
